Assay results from different studies.
Protocols differ between the studies behind these lines. Converted amounts (≈) assume the structure as drawn.

CC(C)Nc1cccnc1N1CCN(C(=O)c2cc3cc(NS(C)(=O)=O)ccc3[nH]2)CC1
IC90 (Human immunodeficiency virus 1; viral replication, inhibitor; human PBMC; clinical isolate): 57.6 nM

CC(C)CN(C[C@@H](O)[C@H](Cc1ccccc1)NC(=O)O[C@H]1CO[C@H]2OCC[C@H]21)S(=O)(=O)c1ccc(N)cc1
IC50 (Human immunodeficiency virus 1; viral replication; T-lymphoid): 1.6 nM

CC[C@H](C)C[C@H](C)CCCCCCCCC(=O)N[C@H]1C[C@@H](O)[C@@H](NCCN)NC(=O)[C@@H]2[C@@H](O)CCN2C(=O)[C@H]([C@H](O)CCN)NC(=O)[C@H]([C@H](O)[C@@H](O)c2ccc(O)cc2)NC(=O)[C@@H]2C[C@@H](O)CN2C(=O)[C@H]([C@@H](C)O)NC1=O
MIC (Clavispora lusitaniae; microbial growth, broth dilution; MY1396): 0.25 µg/mL (≈ 0.229 µM)

Cc1ccnc2c1NC(=O)c1cccnc1N2C1CC1
IC90 (Human immunodeficiency virus 1; viral replication; human PBMC; clinical isolate): 242 nM

COC(=O)c1cc(-c2cccc(NC(=O)Nc3c(C)cccc3C)c2)on1
MIC (Mycolicibacterium fortuitum; microbial growth, broth dilution; ATCC6841; 48 h): > 64 µg/mL

CC(C)CN(C[C@@H](O)[C@H](Cc1ccccc1)NC(=O)O[C@H]1CO[C@H]2OCC[C@H]21)S(=O)(=O)c1ccc(B(O)O)cc1
IC50 (Human immunodeficiency virus 1; viral replication, inhibitor; MT2): 49 nM

COC(=O)c1cc(-c2ccc(NC(=O)Nc3ccc(Cl)c(Cl)c3)cc2)on1
MIC (Mycolicibacterium fortuitum; microbial growth, broth dilution; ATCC6841; 48 h): > 64 µg/mL

CC(C)CN(C[C@@H](O)[C@H](Cc1ccccc1)NC(=O)O[C@H]1CO[C@H]2OCC[C@H]21)S(=O)(=O)c1ccc(N)cc1
IC50 (Human immunodeficiency virus 1; viral replication, inhibitor; MT2): 1.6 nM
